ChEMBL document CHEMBL1125399, “Perfluorocarbon-based antidiabetic agents” (1992)

Assays:
[1] = system: Mus musculus; assay: Effect on the mean body weight of mice on day 1 (pre) of swiss CD-1 mice (charles river), in groups of six dosed orally once per day for 4 days with 50 mg/kg of compound; assay type: functional; conditions: route oral
Summary of the method: (§1)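 Swiss CD-1 mice (20–25 g) in groups of six; vehicle controls in three cages of three. Compound 50 mg/kg or vehicle (2% Tween 80/saline) given by gavage each afternoon for 4 consecutive days. Body weight taken before dosing (day 1) and on the morning of day 5. Mice were then killed under halothane and heart and liver weighed, per 10 g body weight. Bonferroni t test.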

[2] = organism: Mus musculus; assay: Percent plasma glucose concentration of drug treated mice (ob/ob) relative to vehicle control animals; assay type: functional
Summary of the method: (§2)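 Female ob/ob mice, 10 weeks old, fed ad libitum, in groups of 7–11. Dosed po once daily for 4 days in 0.5% methyl cellulose vehicle. Decapitated the next morning; 0.1 mL blood into saline with Trasylol and EDTA; plasma glucose by autoanalyzer. Reciprocal-transformed (y = 160/x) harmonic mean given as % of vehicle. Bonferroni-adjusted comparisons.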

[3] = system: Mus musculus; assay: Effect on the mean body weight of mice on day 5 (post) of swiss CD-1 mice (charles river), in groups of six dosed orally once per day for 4 days with 50 mg/kg of compound; assay type: functional; conditions: route oral; summary of the method: as §1
[4] = system: Mus musculus; assay: Effect on the mean heart weight of mice on day 1 (pre) of swiss CD-1 mice (charles river), in groups of six dosed orally once per day for 4 days with 50 mg/kg of compound; expressed as mg/10 g body weight; assay type: functional; conditions: route oral
[5] = system: Mus musculus; assay: Effect on the mean liver weight of mice on day 1 (pre) of swiss CD-1 mice (charles river), in groups of six dosed orally once per day for 4 days with 50 mg/kg of compound; expressed as mg/10 g body weight; assay type: functional; conditions: route oral
[6] = system: Mus musculus; assay: Percent plasma glucose concentration of drug treated mice (ob/ob) relative to vehicle control animals following 75 mg/kg administration.; assay type: functional; summary of the method: as §2
[7] = system: Mus musculus; assay: Effect on the mean body weight of mice on day 1 (pre) of swiss CD-1 mice (charles river), in groups of six dosed orally once per day for 4 days with 50 mg/kg of compound; […]; assay type: functional; conditions: route oral
[8] = system: Mus musculus; assay: Percent plasma glucose concentration of drug treated mice (ob/ob) relative to vehicle control animals was determined at the dose of 75 mg/kg

SMILES	Body weight [1]	Body weight [3]	Heart weight [4]	Liver weight [5]	Activity [6]	further results
O=C(Nc1ccc(Cc2nn[nH]n2)cc1)C(F)(F)C(F)(F)C(F)(F)C(F)(F)C(F)(F)C(F)(F)C(F)(F)F	30.5 g	31.4 g	39 mg 10g-1	1.25 g 10g-1		Activity [2]: 66%
O=C(O)C(F)(F)C(F)(F)C(F)(F)C(F)(F)C(F)(F)C(F)(F)F					107%	
O=C(Nc1ccc(Cc2nn[nH]n2)cc1)c1ccc(C(F)(F)F)cc1					130%	
O=C(O)C(F)(F)C(F)(F)C(F)(F)C(F)(F)F					133%	
CCCCNC(=O)C(F)(F)C(F)(F)C(F)(F)C(F)(F)C(F)(F)C(F)(F)C(F)(F)F					70%	
Cl.Nc1ccc(Cc2nn[nH]n2)cc1		30.1 g	43 mg 10g-1	0.591 g 10g-1	93%	Body weight [7]: 29.8 g
CCCCCCCC(=O)NNC(=O)C(F)(F)C(F)(F)C(F)(F)C(F)(F)C(F)(F)C(F)(F)C(F)(F)F	30.6 g	30.6 g	37 mg 10g-1	1.44 g 10g-1	74%	
OC(c1ccccc1)C(F)(F)C(F)(F)C(F)(F)C(F)(F)C(F)(F)C(F)(F)C(F)(F)C(F)(F)F (configuration not stated)					64%	
FC(F)(F)C(F)(F)C(F)(F)C(F)(F)C(F)(F)C(F)(F)C(F)(F)CNc1ccc(Cc2nn[nH]n2)cc1	30.3 g	31.2 g	39 mg 10g-1	0.856 g 10g-1	57%	
CCCCN(Cc1ccccc1)C(=O)C(F)(F)C(F)(F)C(F)(F)C(F)(F)C(F)(F)C(F)(F)C(F)(F)F	30.8 g	31.1 g	40 mg 10g-1	1.18 g 10g-1	61%	
CCCC(=O)Nc1ccc(Cc2nn[nH]n2)cc1					108%	
N#CCc1ccc(NC(=O)C(F)(F)C(F)(F)C(F)(F)C(F)(F)C(F)(F)C(F)(F)C(F)(F)F)cc1					69%	
Cc1ccc(NC(=O)C(F)(F)C(F)(F)C(F)(F)C(F)(F)C(F)(F)C(F)(F)C(F)(F)F)cc1					58%	
O=C(CCC(F)(F)F)Nc1ccc(Cc2nn[nH]n2)cc1					104%	
FC(F)C(F)(F)C(F)(F)C(F)(F)C(F)(F)C(F)(F)C(F)(F)F					90%	
O=C(Nc1ccc(Cc2nn[n-]n2)cc1)C(F)(F)C(F)(F)C(F)(F)F.[Na+]						Activity [8]: 67%
CN(C(=O)C(F)(F)C(F)(F)C(F)(F)C(F)(F)C(F)(F)C(F)(F)C(F)(F)F)c1ccc(Cc2nnnn2C)cc1	29.9 g	31.1 g	41 mg 10g-1	0.942 g 10g-1		Activity [2]: 67%
O=C(Nc1ccc(Cc2nnn(Cc3ccccc3)n2)cc1)C(F)(F)C(F)(F)C(F)(F)C(F)(F)C(F)(F)C(F)(F)C(F)(F)F	30.3 g	31.4 g	41 mg 10g-1	0.787 g 10g-1		Activity [2]: 68%
COC(=O)NCC(F)(F)C(F)(F)C(F)(F)C(F)(F)C(F)(F)C(F)(F)C(F)(F)F					57%	
FC(F)(F)C(F)(F)C(F)(F)CNc1ccc(Cc2nn[nH]n2)cc1					99%	
CCCCCCC(F)(F)C(=O)Nc1ccc(Cc2nn[nH]n2)cc1	30.4 g	31.7 g	43 mg 10g-1	0.671 g 10g-1	80%	
O=C(Nc1ccc(-c2nn[nH]n2)cc1)C(F)(F)C(F)(F)C(F)(F)F					75%	
O=C(N(Cc1ccccc1)c1ccc(Cc2nn[nH]n2)cc1)C(F)(F)C(F)(F)C(F)(F)C(F)(F)C(F)(F)C(F)(F)C(F)(F)C(F)(F)F	29.8 g	31.3 g	39 mg 10g-1	1.11 g 10g-1		Activity [2]: 55%
O=C(Nc1ccncc1)C(F)(F)C(F)(F)C(F)(F)C(F)(F)C(F)(F)C(F)(F)C(F)(F)F	30.7 g	32.4 g	39 mg 10g-1	1.08 g 10g-1		Activity [2]: 66%
O=C(O)C(F)(F)C(F)(F)C(F)(F)C(F)(F)C(F)(F)C(F)(F)C(F)(F)C(F)(F)F					124%	
CC1(COc2ccc(CC3SC(=O)NC3=O)cc2)CCCCC1 (configuration not stated) [CIGLITAZONE]						Activity [2]: 70%
CCNS(=O)(=O)C(F)(F)C(F)(F)C(F)(F)C(F)(F)C(F)(F)C(F)(F)C(F)(F)C(F)(F)F [SULFLURAMID]						Activity [2]: 90%
